This is an account of results in PubChem BioAssay AID504354 (Broad Institute, 2011).

Activity calls are given as the source filed them.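 Rule for the calls: active = curve reaches 10% of the strong reference activator's caspase signal at or below the top valid tested dose; inactive = signal moves in the opposite direction, or the rest.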

The test can be described thus: caspase activation in unprimed MEWO cells, dose response, counter-screen for A1 inhibitor project, cell-based, luminescence, dry powder, set 2 (AID 504354). Conditions: caspase-Glo luminescence, 3 h, hits give high values; at 35 µM unless noted. The procedure, abridged: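 Test system: unprimed MEWO cell line expressing A1 / Quantity: 2500 cells/well / Evaluation: caspase activity / Incubation: 3 h compound treatment at 37 °C, 1 h reagent at RT / Doses: compound delivered into wells by pin transfer / Detection: CaspaseGlo luminescence / Buffer or medium: RPMI-1640 growth medium with 10% FBS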
As for `CCOCCCNc1c([N+](=O)[O-])c(=O)n(C)c2ccccc12`, the caspase activation is 2.4% (inactive).
Take `CCOC(=O)N1CCN(c2c([N+](=O)[O-])c(=O)n(C)c3ccccc23)CC1`: the caspase activation was 2.35% (inactive).
The value for `Cc1ccc(Nc2c([N+](=O)[O-])c(=O)n(C)c3ccccc23)cc1` was 1.4% [at 1 µM] (inactive); that for `O=c1oc2ccccc2c(Nc2cc(Cl)cc(Cl)c2)c1[N+](=O)[O-]` was -1.06% [at 8 µM] (inactive); that for `Cn1c(=O)c([N+](=O)[O-])c(-n2cnc3ccccc32)c2ccccc21` was 1.87% [at 4.2 µM] (inactive).
Under `O=c1oc2ccccc2c(Sc2ccccc2)c1[N+](=O)[O-]` stands -5.15% (inactive).
